Bioassay records deposited in PubChem BioAssay by several laboratories.
Only some compounds are listed: those with a hit (about 6.8% of all), similar ones and a draw of the others.
AI-2 QS mod – Vibrio harveyi AI-2 quorum sensing modulators, primary screen, JMH597 strain, luminescence/OD600 ratio; activity change, % at 7.5 µM; AID 2094, 2009; Vibrio harveyi JMH597 AI-2 luminescence/OD600 ratio, 9 h; hits give low values; strain lacks LuxN and CqsS sensors; 0 = neutral-control median; 0.4% of 300,000 active; in the data active = activity change below about -75%, passing the limit was not always enough;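 also: luminescence divided by OD600 gain over 9 h not by final OD600 alone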
ALR inh – inhibitors of human ALR sulfhydryl oxidase, primary screen, biochemical, H2O2 detection, HRP-luminol luminescence, single point; AID 485317, 2010; FAD-linked sulfhydryl oxidase ALR (Homo sapiens), P55789; purified ALR, DTT oxidation; inhibition, % (test concentration not listed); 3.8% of 290,000 active;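 active = mean replicate inhibition above about 79%, with every replicate also reaching it, limit read from the data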
Target sequence (P55789 whole entry, looked up): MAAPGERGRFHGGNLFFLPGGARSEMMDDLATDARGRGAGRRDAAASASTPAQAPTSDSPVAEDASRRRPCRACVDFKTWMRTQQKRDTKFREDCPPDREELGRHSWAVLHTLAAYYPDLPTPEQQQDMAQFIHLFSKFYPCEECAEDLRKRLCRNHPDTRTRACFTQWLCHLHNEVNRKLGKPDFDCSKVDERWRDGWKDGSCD
HSF-1 act – HSF-1 activators, primary screen, NIH3T3-HGL cells, MG132 stress, luminescence, single point. 1.7% of 300,000 active. NIH3T3-HGL HSF-1 luciferase reporter, 8 h; 100% = twice DMSO control signal. AID 504408, 2011. activation, % at 9 µM;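 active = mean replicate activation of at least 50% with a set share of replicates each reaching 50%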
HSF1 inh – HSF1 inhibitors in luciferase reporter cells, primary screen, cell-based, NIH3T3, luminescence; 0.77% of 300,000 active; activity change, negative = inhibition, % at 7.5 µM (by protocol); AID 2098, 2009; NIH3T3-HGL HSE-luciferase, MG132-induced, luminescence 8 h; hits give low values;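 active = more than half of replicate wells show activity change below -50%, luminescence cut by over half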;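 also: luciferase reports HSF-1 transcriptional activity via heat shock element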
PHOSPHO1 block – PubChem AID 1565; Phosphoethanolamine/phosphocholine phosphatase (Homo sapiens), Q8TCT1; recombinant PHOSPHO1, absorbance phosphatase assay; inhibition, % at 13.3 µM; 1.1% of 290,000 active; in the data active = inhibition above about 60%
Target sequence (Q8TCT1 whole entry, looked up): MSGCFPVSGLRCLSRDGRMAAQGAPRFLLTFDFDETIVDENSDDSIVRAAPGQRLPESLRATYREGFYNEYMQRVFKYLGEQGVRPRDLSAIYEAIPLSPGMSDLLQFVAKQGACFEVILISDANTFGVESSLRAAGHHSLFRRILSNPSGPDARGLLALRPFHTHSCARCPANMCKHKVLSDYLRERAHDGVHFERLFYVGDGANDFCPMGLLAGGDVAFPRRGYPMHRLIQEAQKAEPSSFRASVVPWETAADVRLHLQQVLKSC
core dimer inh – inhibitors of HCV core protein dimerization, primary screen, biochemical, TR-FRET, high-throughput. TR-FRET GST/Flag-core106 dimerization, 1536-well. 0.33% of 300,000 active. AID 1899, 2009. inhibition, % at 5 µM;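 active = inhibition above the mean of all tested compounds plus 3 SD, set per screening campaign, cut at about 45% in these data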
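Material: GST/Flag-tagged HCV core106 proteins. Incubation: 4 h, 22.5 °C incubation. Read-out basis: inhibition (%) from 671 over 617 nm ratio. Measured by: TR-FRET, excitation 340 nm, emission 617 and 671 nm.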
Numbers stand for hits; - = inactive; ? = inconclusive; . = no result given.

SMILES	AI-2 QS mod	ALR inh	HSF-1 act	HSF1 inh	PHOSPHO1 block	core dimer inh
COC(=O)C1=C(C)NC(C)=C(C(=O)OC)C1c1ccc(-c2cccc(Cl)c2Cl)o1	-	-	53.2	-	-	-
COc1cccc(CN2CCC(C(=O)Nc3ccc(-c4cccc(C)c4)cc3)CC2)c1O	-	-	-	-	-	-
CCn1c(=O)c2cc(C(=O)NCCN3CCOCC3)sc2c2ccccc21	-	94	-	-	-	-
Cc1c(N=Cc2ccccn2)c(=O)n(-c2ccccc2)n1C	-	98	-	-	-	-
CCOc1ccc(NCc2cccn2-c2nnc(N3CCC(C(=O)NCCCN4CC(C)CC(C)C4)CC3)s2)cc1 (configuration not stated)	-	99.6	-	-	-	-
C/C(=N\Nc1ccc(F)cc1)c1ccncc1	-	.	-	-	-	-
Cc1c(-c2cccc(NC(=O)c3cccs3)c2)nc2ncccn12	-	.	-	-	-	-
O=C(Nc1ccc2c3c(cccc13)CC2)c1ccc(Br)o1	-	-	75	-	-	-
O=C(N/N=C/C(Br)=C/c1ccccc1)C(O)c1ccccc1 (configuration not stated)	-	-	61.4	-	-	-
Cc1coc2c1c(C)cc1oc(=O)c(CC(=O)N[C@@H](C)C(=O)O)c(C)c12	-	-	-	-	-	.
CC1CC(Nc2ccccc2)c2ccccc2N1C(=O)c1ccco1 (configuration not stated)	-	99	-	-	-	-
O=C1C=C(c2ccccc2)CC(/C=C/c2ccccc2)C1 (configuration not stated)	-	-	98	-	-	-
CCOC(=O)N1CCC(NC(=O)C2CCCN(Cc3nc(-c4ccc(CC)cc4)oc3C)C2)CC1 (configuration not stated)	-	-	-	-	-	-
Cc1ccc(NC(=O)CN(C)C(=O)COC(=O)COc2ccc(C#N)cc2)cc1	-	-	-	-	.	-
COc1ccc(S(=O)(=O)N(CC(=O)NCc2ccncc2)c2ccc(C)cc2)cc1Br	-	-	-	-	-	-
O=C(CSCc1ccccc1)N1CCN(c2ccccc2)CC1	-	98	-	-	-	-
CN(C)/C=N/c1nc(-c2ccc3c(c2)OCO3)cs1	-	98	?	-	-	-
Cc1nc(Nc2ccccc2)sc1C(=O)Nc1ccccc1	-	-	-	-	-	-
O=[N+]([O-])c1cccnc1NCCc1ccccc1	-	-	-	-	-	-
Cn1c(SCc2nc3ccccc3[nH]2)nnc1-c1cccnc1	-	-	-	-	-	-
CCc1nnc(NC(=O)CSc2nnc(-c3c[nH]c4ccccc34)n2CCOC)s1	-	.	-	-	60	-
O=C(NC1CC1)C1=C[C@@H](c2coc3ccccc3c2=O)C[C@@H](OCCCCO)O1	-	-	-	-	-	-
COC(=O)c1cc(S(=O)(=O)NCCCN2CCCC2=O)cn1C	-	-	-	-	-	-
Nc1cc(=O)nc(SCC(=O)N2CCN(c3ccccc3)CC2)n1-c1ccccc1	-	-	-	-	-	-
COc1ccc(Nc2cc(C(=O)NCCCN3CCOCC3)c3ccccc3n2)cc1	-	-	-	-	-	-
SMILES	AI-2 QS mod	ALR inh	HSF-1 act	HSF1 inh	PHOSPHO1 block	core dimer inh
COc1ccc(/C=C/C(=O)c2ccccc2)c(OC)c1	-	-	72	-	-	-
CCc1c(C)nc(SCc2cccnc2)[nH]c1=O	-	99	-	-	-	-
CCOc1ccc(-n2c(=O)[nH]cc(C(=O)Nc3ccc(OC)c(OC)c3)c2=O)cc1	-	.	-	-	-	-
O=C(CN1CCN(c2ccc(F)cc2)CC1)OCc1ccccc1	-	92	-	-	-	-
Cc1ccc(-n2c(SCC(=O)Nc3ccc(C(=O)O)cc3)nnc2-c2ccncc2)cc1	-	-	-	-	-	-
CS(=O)(=O)c1nc(-c2cccs2)cc(C(F)(F)F)n1	-89.5	98.5	-	-89.8	-	-
O=[N+]([O-])c1cccc(C(=Nc2ccccc2Cl)NO)c1	-91	-	-	-	-	-
CCOC(=O)N1CCC(NC(=O)c2cnc3n(c2=O)CCS3)CC1	-	-	-	-	-	-
O=C(CCc1ccccn1)N1CCCC(Nc2ccc(F)cc2)C1 (configuration not stated)	-	99	-	-	-	-
COc1ccc(C(=O)N/N=C(\C)CC(=O)NC2CCCCC2)c(OC)c1	-	-	-	-	-	-
Cn1nc(-c2ccc(Cl)cc2)c2cc(C(=O)NC3CC3)sc21	-	84	-	-	-	-
Cc1cc(C)cc(OCc2ccc(C(=O)O)o2)c1	-	-	-	-	-	-
CN(C)CCCn1c(=S)[nH]c2sc3c(c2c1=O)CCCC3	-	99	-	-	-	-
CNC(=O)c1c(N)sc2c1CCCCC2	-	-	-	-	71	-
COc1ccc(Cc2nc(-c3cccs3)no2)cc1	-	-	-	-	-	-
Cc1cccc(-c2nnc(SCc3nc4ccccc4[nH]3)n2Cc2ccco2)c1	-	-	-	-	83	-
O=C(O)Cc1ccc(C(=O)c2ccc(Cl)cc2)s1	-	-	-	-	-	-
O=C(NC(=S)NNC(=O)c1ccco1)c1ccc(Br)cc1	-128	99	-	-	-	-
O=[N+]([O-])c1ccc(-c2nn(-c3ccccc3)cc2/C=N/n2c(-c3ccncc3)n[nH]c2=S)cc1	-	-	-	-	-	-
CCN(CC(=O)Nc1ccc2c(c1)OCCO2)C(=O)/C=C/c1ccc([N+](=O)[O-])cc1	.	-	.	.	.	.
CN1CCN(C(=O)CN(C)S(=O)(=O)c2ccc(F)cc2)CC1	-	-	-	-	-	-
CCN1/C(=C/c2cccc[n+]2C)Sc2ccc(OC)cc21	-	98	-	-	-	-
Cc1nc(-c2ccc(NC(=O)CC(C)C)cc2)cs1	-	100	-	-	-	-
O=C(CSc1nnnn1-c1cccc2ccccc12)Nc1ccc(C(=O)O)cc1	-	-	-	-	-	-
CC1(CC(=O)N/N=C/c2ccc(OCc3ccc(Cl)cc3Cl)cc2)OCCCO1	-	-	54	-	-	-
CN1CCN(c2nc(-c3cccs3)cc(C(F)(F)F)n2)CC1	-	-	-	-	-	-
CC1CCN(S(=O)(=O)c2cccc(-c3cn4cc(Cl)ccc4n3)c2)CC1	-	-	-	-	-	-
Cc1ccccc1N1CCN(C(=O)[C@@H]2CCCN2C2=NS(=O)(=O)c3ccccc32)CC1	.	-	.	.	.	.
CCOc1ccc(OCCC(=O)OCC(=O)Nc2cc(C)nn2-c2ccccc2)cc1	-	-	-	-	.	-
